Measured values taken from ChEMBL document CHEMBL1142636 (2000).
In brackets after ≈: the same amount, converted by molar mass.

Assays:
SK-MEL-5 = experiment: Growth inhibition of human SK-MEL-5 cells; format: functional
Summary of the method: (§1)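 Tested at the NCI in its human disease-oriented in vitro screen of 60 tumour cell lines, following the Monks et al. methods. Activity is expressed as GI50, given as log molar values.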

HCT-15 = experiment: Growth inhibition of human HCT15 cells; format: functional
DLD-1 = experiment: Growth inhibition of human DLD1 cells; format: functional
KM-20L2 = experiment: Growth inhibition of human KM20L2 cells; format: functional
HOP-18 = experiment: Growth inhibition of human HOP18 cells; format: functional
KB = experiment: Growth inhibition of human KB cells; format: functional; conditions: read-out: ED50 (the source's name)
Summary of the method: (§2)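 In-house cytotoxicity assay following an NCI protocol, run on a panel of human tumour lines: KB nasopharyngeal epidermoid carcinoma and HCT-8 ileocecal adenocarcinoma. Potency is reported as ED50 in µg/mL.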

SF-539 = experiment: Growth inhibition of human SF539 cells; format: functional; summary of the method: as §1
[1] = Growth inhibition of human […] cells; format: functional
[2] = Growth inhibition of human OVACR8 cells; format: functional
[3] = Growth inhibition of human LXFL529 cells; format: functional; conditions: LXFL 529
[4] = Growth inhibition of human HL60(TB) cells; format: functional, HL-60(TB); conditions: HL-60
SF-268 = experiment: Growth inhibition of human SF268 cells; format: functional; summary of the method: as §1
HOP-62 = experiment: Growth inhibition of human HOP62 cells; format: functional
UACC-62 = experiment: Growth inhibition of human UACC62 cells; format: functional; summary of the method: as §1
SNB-75 = experiment: Growth inhibition of human SNB75 cells; format: functional; summary of the method: as §1
786-0 = experiment: Growth inhibition of human 786-0 cells; format: functional
DMS-273 = experiment: Growth inhibition of human DMS273 cells; format: functional
SK-MEL-28 = experiment: Growth inhibition of human SK-MEL-28 cells; format: functional; summary of the method: as §1
[5] = Growth inhibition of human OVACR4 cells; format: functional
SK-MEL-2 = experiment: Growth inhibition of human SK-MEL-2 cells; format: functional; summary of the method: as §1
[6] = Growth inhibition of human OVACR5 cells; format: functional
KM12 = experiment: Growth inhibition of human KM12 cells; format: functional
HOP-92 = experiment: Growth inhibition of human HOP92 cells; format: functional
[7] = Growth inhibition of human RPMI8266 cells; format: functional
UACC-257 = experiment: Growth inhibition of human UACC257 cells; format: functional; summary of the method: as §1
RXF 393 = experiment: Growth inhibition of human […] cells; format: functional
A549 = experiment: Growth inhibition of human A549 cells; format: functional
SF-295 = experiment: Growth inhibition of human SF295 cells; format: functional; summary of the method: as §1
SN12C = experiment: Growth inhibition of human SN12C cells; format: functional; summary of the method: as §1
SNB-19 = experiment: Growth inhibition of human SNB19 cells; format: functional; summary of the method: as §1
M14 = experiment: Growth inhibition of human M14 cells; format: functional
COLO 205 = experiment: Growth inhibition of human COLO205 cells; format: functional
HCC 2998 = experiment: Growth inhibition of human HCC2998 cells; format: functional
NCI-H460 = experiment: Growth inhibition of human NCI-H460 cells; format: functional
IGROV-1 = experiment: Growth inhibition of human IGROV1 cells; format: functional
CCRF-CEM = experiment: Growth inhibition of human CCRF-CEM cells; format: functional
HCT-116 = experiment: Growth inhibition of human HCT116 cells; format: functional
ACHN = experiment: Growth inhibition of human ACHN cells; format: functional
NCI-H226 = experiment: Growth inhibition of human NCI-H226 cells; format: functional
XF498 = experiment: Growth inhibition of human XF498 cells; format: functional; summary of the method: as §1
NCI-H322M = experiment: Growth inhibition of human NCI-H322M cells; format: functional
CAKI-1 = experiment: Growth inhibition of human CAKI1 cells; format: functional
SW-620 = experiment: Growth inhibition of human SW620 cells; format: functional; summary of the method: as §1
HCT-8 = experiment: Growth inhibition of human HCT8 cells; format: functional; conditions: read-out: ED50 (the source's name); summary of the method: as §2
HT-29 = experiment: Growth inhibition of human HT29 cells; format: functional
TK-10 = experiment: Growth inhibition of human TK10 cells; format: functional; summary of the method: as §1
EKVX = experiment: Growth inhibition of human EKVX cells; format: functional
[8] = Growth inhibition of human DMS144 cells; format: functional
K562 = experiment: Growth inhibition of human K562 cells; format: functional
MOLT-4 = experiment: Growth inhibition of human MOLT4 cells; format: functional
NCI-H522 = experiment: Growth inhibition of human NCI-H522 cells; format: functional
U-251 = experiment: Growth inhibition of human U251 cells; format: functional; summary of the method: as §1
SK-OV-3 = experiment: Growth inhibition of human SK-OV-3 cells; format: functional; summary of the method: as §1
Malme-3M = experiment: Growth inhibition of human MALME-3M cells; format: functional
SR = experiment: Growth inhibition of human SR cells; format: functional; summary of the method: as §1
UO-31 = experiment: Growth inhibition of human UO31 cells; format: functional; summary of the method: as §1
[9] = read-out: ED50 (the source's name)

## CC1=CC(=O)c2[nH]c3ccccc3c2C1=O [MURRAYAQUINONE A]
SK-MEL-5
  GI50: 4.27 µM
SK-MEL-5; [9]
  EC50: 2.58 µg/mL (≈ 12.2 µM)
HCT-15
  GI50: 4.17 µM
DLD-1
  GI50: 5.01 µM
KM-20L2
  GI50: 25.1 µM
HOP-18
  GI50: 3.39 µM
KB
  EC50: 5.18 µg/mL (≈ 24.5 µM)
SF-539
  GI50: 4.27 µM
[1]
  GI50: 4.57 µM
[2]
  GI50: 3.98 µM
[3]
  GI50: 4.27 µM
[4]
  GI50: 4.07 µM
SF-268
  GI50: 4.37 µM
HOP-62
  GI50: 25.1 µM
UACC-62
  GI50: 4.17 µM
SNB-75
  GI50: 4.37 µM
786-0
  GI50: 4.27 µM
DMS-273
  GI50: 4.27 µM
SK-MEL-28
  GI50: 4.47 µM
[5]
  GI50: 4.17 µM
SK-MEL-2
  GI50: 5.37 µM
[6]
  GI50: 5.37 µM
KM12
  GI50: 4.37 µM
HOP-92
  GI50: 3.98 µM
[7]
  GI50: 5.89 µM
UACC-257
  GI50: 4.57 µM
RXF 393
  GI50: 3.47 µM
A549
  GI50: 25.1 µM
SF-295
  GI50: 4.37 µM
SN12C
  GI50: 4.57 µM
SNB-19
  GI50: 25.1 µM
M14
  GI50: 4.17 µM
COLO 205
  GI50: 4.07 µM
COLO 205; [9]
  EC50: 3.85 µg/mL (≈ 18.2 µM)
HCC 2998
  GI50: 7.08 µM
NCI-H460
  GI50: 8.13 µM
IGROV-1
  GI50: 6.61 µM
CCRF-CEM
  GI50: 3.31 µM
HCT-116
  GI50: 4.47 µM
ACHN
  GI50: 4.17 µM
NCI-H226
  GI50: 6.61 µM
XF498
  GI50: 4.37 µM
NCI-H322M
  GI50: 25.1 µM
CAKI-1
  GI50: 14.5 µM
SW-620
  GI50: 3.98 µM
HCT-8
  EC50: 5.5 µg/mL (≈ 26 µM)
HT-29
  GI50: 17.8 µM
TK-10
  GI50: 5.01 µM
EKVX
  GI50: 4.07 µM
[8]
  GI50: 4.27 µM
K562
  GI50: 5.62 µM
MOLT-4
  GI50: 5.37 µM
NCI-H522
  GI50: 3.8 µM
U-251
  GI50: 15.5 µM
SK-OV-3
  GI50: 20.9 µM
Malme-3M
  GI50: 4.9 µM
SR
  GI50: 5.75 µM
UO-31
  GI50: 3.98 µM
